For 40 compounds, outcome, potentiation and inhibition results are on record in PubChem BioAssay.

Each structure is given as a SMILES string. Calls of active or inactive are those of the source.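 The calls were made as follows, unless noted: active = primary screen hit whose calcium fluorescence ratio, in both repeats, exceeds the weak agonist control mean by 3 SD; inactive = the rest.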

Sequence of Short transient receptor potential channel 4 (Mus musculus) (Q9QUQ5 whole entry, looked up): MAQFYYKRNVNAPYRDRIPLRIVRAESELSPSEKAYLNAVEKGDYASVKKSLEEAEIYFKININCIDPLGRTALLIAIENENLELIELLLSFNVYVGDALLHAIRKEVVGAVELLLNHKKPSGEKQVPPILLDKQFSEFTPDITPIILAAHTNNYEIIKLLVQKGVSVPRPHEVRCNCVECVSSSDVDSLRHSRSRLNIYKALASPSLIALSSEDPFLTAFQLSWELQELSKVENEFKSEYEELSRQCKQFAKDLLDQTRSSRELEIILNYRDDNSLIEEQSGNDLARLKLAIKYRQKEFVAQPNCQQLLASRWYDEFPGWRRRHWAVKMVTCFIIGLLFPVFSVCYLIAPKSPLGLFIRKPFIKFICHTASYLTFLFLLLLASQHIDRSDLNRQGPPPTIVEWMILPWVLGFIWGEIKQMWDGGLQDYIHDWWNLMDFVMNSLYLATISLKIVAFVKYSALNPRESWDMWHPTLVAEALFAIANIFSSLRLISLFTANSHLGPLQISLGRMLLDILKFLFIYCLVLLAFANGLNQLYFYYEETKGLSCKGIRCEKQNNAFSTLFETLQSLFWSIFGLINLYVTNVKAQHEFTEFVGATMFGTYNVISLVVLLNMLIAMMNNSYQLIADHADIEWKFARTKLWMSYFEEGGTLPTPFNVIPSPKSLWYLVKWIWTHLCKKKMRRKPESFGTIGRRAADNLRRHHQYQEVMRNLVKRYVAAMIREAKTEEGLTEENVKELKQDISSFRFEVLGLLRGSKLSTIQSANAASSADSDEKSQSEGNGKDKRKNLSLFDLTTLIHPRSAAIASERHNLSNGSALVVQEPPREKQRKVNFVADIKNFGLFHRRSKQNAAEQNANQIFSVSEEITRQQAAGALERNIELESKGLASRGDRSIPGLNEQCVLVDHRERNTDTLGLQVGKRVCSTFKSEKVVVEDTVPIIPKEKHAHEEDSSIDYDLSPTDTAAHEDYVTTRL

The first assay has as its system TRPC4 beta (transient receptor potential cation channel C4), mouse. Nature of the assay: positive allosteric modulators of mouse TRPC4, confirmation, cell-based, Fluo-4, HEK293 TRPC4beta/mu-opioid (AID 2555). Particulars: DAMGO EC20, Fluo-4 calcium flux, at 10 µM; stronger effect = higher value.
For `COc1ccc(C(CCNCc2ccc(N(C)C)cc2)c2ccccc2)cc1` (stereo not given), the outcome was inactive.

For the compound `COc1ccc(C(=O)NNC(=S)NC(=O)c2cccs2)cc1`, the result was inactive.

Turning to `Cc1cccc(C(=O)NC(=S)NNC(=O)Cc2ccccc2)c1`, the outcome was inactive.

With `COc1ccc(CC(=O)NCC(c2ccc(OC)cc2)N(C)C)cc1` (stereo not given), the outcome was inactive.

Turning to `COc1cccc(C(=O)NC2CCCN(C3Cc4ccccc4C3)C2)c1OC` (stereo not given), the result was inactive.

Consider `NC(=O)C1CCCN(CCc2ccccc2)C1` (stereo not given), for which the result was inactive.

For the compound `CNC[C@H](Cc1ccccc1)NC[C@@H](Cc1cccc2ccccc12)NCCc1ccc(C)cc1`, the result was inactive.

Take `O=C(CC1C(=O)NCCN1Cc1cccc(Oc2ccccc2)c1)NCCc1ccccn1` (stereo not given): the outcome was inactive.

As to `COc1ccccc1/C=C/CN1CCCC(CCC(=O)NCc2ccccc2F)C1` (stereo not given), the result was inactive.

On to `C=CCn1c(/N=C/c2ccc(N(C)C)cc2)nc2ccccc21`, for which the potentiation is 24% (active).

In the case of `Cc1oc(-c2ccccc2Cl)nc1CS(=O)CC(=O)NCCCN1CC(C)CC(C)C1` (stereo not given), the result was inactive.

As to `COc1ccc(CN2CCC(N(CCc3ccccc3)Cc3ccccc3)CC2)c(OC)c1`, the outcome was inactive.

In the case of `O=C(NC(=S)NNC(=O)c1ccccc1[N+](=O)[O-])c1ccc(Br)cc1`, the outcome was inactive.

For `O=C(NC1CCN(Cc2ccccc2)CC1)C12CC3CC(CC(C3)C1)C2`, the result was inactive.

As for `CCCN1CCN(C(=O)Cn2c(=O)oc3cc(S(=O)(=O)NCc4ccccc4)ccc32)CC1`, the result was inactive.

For `Cn1c2ccccc2c(=O)c2c(=O)n(C3CCCCC3)c(-c3ccco3)nc21`, the outcome was inactive.

On to `OCCC1CN(Cc2ccccc2-c2ccco2)CCN1Cc1ccccc1` (stereo not given), for which the outcome was inactive.

Regarding `CCN1CCCC1CNS(=O)(=O)c1c(C)cc(C)cc1C` (stereo not given), the result was inactive.

In the case of `Cc1ccc(OCC(=O)N(C)CCc2ccccn2)cc1`, the outcome was inactive.

In the case of `CC(C)n1cnc2c(N(C)c3ccccc3)nc(N(CCN(C)C)Cc3ccccc3)nc21`, the outcome was inactive.

Consider `CCC(=O)N1CCc2cc(Br)cc(S(=O)(=O)NCCCN(CC)Cc3ccccc3)c21`, for which the result was inactive.

For `NCCCNC(=O)c1cc2ccccc2[nH]1`, the result was inactive.

As to `CN(C)C(CNC(=O)Nc1cccc(Cl)c1)c1cccnc1` (stereo not given), the result was inactive.

`CN(C)C(CNC(=O)CCS(=O)(=O)c1ccccc1)c1ccccc1` (stereo not given): the result was inactive.

`COc1c2c(cc3c1C(CC(O)Cc1ccccc1)N(C)CC3)OCO2` (stereo not given): the outcome was inactive.

In the case of `CC1CN(C)C(C)c2c1oc1ccc(N)cc21` (stereo not given), the outcome was inactive.

For the compound `CN(C)c1ccc(C(CNC(=O)Cc2cccc3ccccc23)N(C)C)cc1` (stereo not given), the result was inactive.

Take `Cc1cc(C)cc(NC(=S)N2CCN(c3ncc(C(F)(F)F)cc3Cl)CC2)c1`: the result was inactive.

With `COC(=O)C1CCN(Cc2cn(-c3ccccc3)nc2-c2ccc3c(c2)OCO3)CC1`, the result was inactive.

`Cc1cccc(OCCOCCN2CCNCC2)c1C`: the outcome was inactive.

As to `O=C1/C(=C\c2cc([N+](=O)[O-])ccc2O)SC(=S)N1Cc1ccc(Cl)cc1`, the potentiation was 21% (active).

Take `CCn1c(N2CCN(S(=O)(=O)CC)CC2)nc2ccccc21`: the outcome was inactive.

As to `COc1ccc(CSCCN)cc1Cl`, the result was inactive.

As for `O=C1S/C(=C\c2ccc(N3CCOCC3)o2)C(=O)N1Cc1c(F)cccc1Cl`, the outcome was inactive.

Take `CC(C)(C)[C@H]1C=C(C(=O)NCc2ccccc2)O[C@@H](OCc2ccc(CO)cc2)C1`: the result was inactive.

`Nc1c(C(=O)c2ccccc2)sc2nsc(SCCN3CCCC3)c12`: the result was inactive.

As to `O=C(CC(=O)c1c(F)cccc1Cl)c1ccccc1O`, the result was inactive.

Consider `Cc1ccccc1Cn1c(CN2CCc3ccccc3C2)nc2c1c(=O)n(C)c(=O)n2C`, for which the potentiation was 46% (active).

In the case of `Cc1csc2c(N3CCN(C(=O)Nc4ccc(OC(F)(F)F)cc4)CC3)ncnc12`, the result was inactive.

In the case of `O=S(=O)(NCCc1csc(-c2ccccc2)n1)c1cccnc1`, the result was inactive.

Another assay addresses Short transient receptor potential channel 4 (Mus musculus) (UniProt Q9QUQ5). Briefly: inhibitors of mouse TRPC4 channel, confirmation, cell-based, Fluo4, HEK293 TRPC4beta/mu-opioid (AID 2636;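 active = calcium signal cut by more than 3 SD below the full-agonist control yet still positive, in both repeats and the earlier primary screen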). To be noted: DAMGO, Fluo4 calcium flux, at 10 µM; stronger effect = higher value. In outline:
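System: HEK293 stable line with TRPC4beta plus mu-opioid receptor; reagent: DAMGO, mu-opioid agonist, submaximal dose then maximally activating dose; doses: single final compound concentration of 10 µM; times: compound pre-incubation 110 s before DAMGO; technique: Fluo4 calcium flux fluorescence, kinetic read; repeats: duplicate wells for each compound, averaged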
`COc1ccc(C(CCNCc2ccc(N(C)C)cc2)c2ccccc2)cc1` (stereo not given): the outcome was inactive.

For `COc1ccc(C(=O)NNC(=S)NC(=O)c2cccs2)cc1`, the outcome was inactive.

As to `Cc1cccc(C(=O)NC(=S)NNC(=O)Cc2ccccc2)c1`, the result was inactive.

For the compound `COc1ccc(CC(=O)NCC(c2ccc(OC)cc2)N(C)C)cc1` (stereo not given), the outcome was inactive.

For `COc1cccc(C(=O)NC2CCCN(C3Cc4ccccc4C3)C2)c1OC` (stereo not given), the result was inactive.

For `NC(=O)C1CCCN(CCc2ccccc2)C1` (stereo not given), the result was inactive.

On to `CNC[C@H](Cc1ccccc1)NC[C@@H](Cc1cccc2ccccc12)NCCc1ccc(C)cc1`, for which the result was inactive.

With `O=C(CC1C(=O)NCCN1Cc1cccc(Oc2ccccc2)c1)NCCc1ccccn1` (stereo not given), the result was inactive.

As to `COc1ccccc1/C=C/CN1CCCC(CCC(=O)NCc2ccccc2F)C1` (stereo not given), the inhibition was 53% (active).

`C=CCn1c(/N=C/c2ccc(N(C)C)cc2)nc2ccccc21`: the outcome was inactive.

With `Cc1oc(-c2ccccc2Cl)nc1CS(=O)CC(=O)NCCCN1CC(C)CC(C)C1` (stereo not given), the result was inactive.

For the compound `COc1ccc(CN2CCC(N(CCc3ccccc3)Cc3ccccc3)CC2)c(OC)c1`, the result was inactive.

On to `O=C(NC(=S)NNC(=O)c1ccccc1[N+](=O)[O-])c1ccc(Br)cc1`, for which the outcome was inactive.

Consider `O=C(NC1CCN(Cc2ccccc2)CC1)C12CC3CC(CC(C3)C1)C2`, for which the result was inactive.

For the compound `CCCN1CCN(C(=O)Cn2c(=O)oc3cc(S(=O)(=O)NCc4ccccc4)ccc32)CC1`, the outcome was inactive.

In the case of `Cn1c2ccccc2c(=O)c2c(=O)n(C3CCCCC3)c(-c3ccco3)nc21`, the outcome was inactive.

Regarding `OCCC1CN(Cc2ccccc2-c2ccco2)CCN1Cc1ccccc1` (stereo not given), the outcome was inactive.

For the compound `CCN1CCCC1CNS(=O)(=O)c1c(C)cc(C)cc1C` (stereo not given), the outcome was inactive.

`Cc1ccc(OCC(=O)N(C)CCc2ccccn2)cc1`: the outcome was inactive.

Regarding `CC(C)n1cnc2c(N(C)c3ccccc3)nc(N(CCN(C)C)Cc3ccccc3)nc21`, the result was inactive.

In the case of `CCC(=O)N1CCc2cc(Br)cc(S(=O)(=O)NCCCN(CC)Cc3ccccc3)c21`, the outcome was inactive.

Take `NCCCNC(=O)c1cc2ccccc2[nH]1`: the result was inactive.

Take `CN(C)C(CNC(=O)Nc1cccc(Cl)c1)c1cccnc1` (stereo not given): the result was inactive.

`CN(C)C(CNC(=O)CCS(=O)(=O)c1ccccc1)c1ccccc1` (stereo not given): the outcome was inactive.

In the case of `COc1c2c(cc3c1C(CC(O)Cc1ccccc1)N(C)CC3)OCO2` (stereo not given), the result was inactive.

Take `CC1CN(C)C(C)c2c1oc1ccc(N)cc21` (stereo not given): the result was inactive.

On to `CN(C)c1ccc(C(CNC(=O)Cc2cccc3ccccc23)N(C)C)cc1` (stereo not given), for which the outcome was inactive.

In the case of `Cc1cc(C)cc(NC(=S)N2CCN(c3ncc(C(F)(F)F)cc3Cl)CC2)c1`, the result was inactive.

Turning to `COC(=O)C1CCN(Cc2cn(-c3ccccc3)nc2-c2ccc3c(c2)OCO3)CC1`, the outcome was inactive.

As to `Cc1cccc(OCCOCCN2CCNCC2)c1C`, the result was inactive.

For the compound `O=C1/C(=C\c2cc([N+](=O)[O-])ccc2O)SC(=S)N1Cc1ccc(Cl)cc1`, the result was inactive.

In the case of `CCn1c(N2CCN(S(=O)(=O)CC)CC2)nc2ccccc21`, the outcome was inactive.

For `COc1ccc(CSCCN)cc1Cl`, the outcome was inactive.

For `O=C1S/C(=C\c2ccc(N3CCOCC3)o2)C(=O)N1Cc1c(F)cccc1Cl`, the outcome was inactive.

As for `CC(C)(C)[C@H]1C=C(C(=O)NCc2ccccc2)O[C@@H](OCc2ccc(CO)cc2)C1`, the outcome was inactive.

For the compound `Nc1c(C(=O)c2ccccc2)sc2nsc(SCCN3CCCC3)c12`, the result was inactive.

Turning to `O=C(CC(=O)c1c(F)cccc1Cl)c1ccccc1O`, the result was inactive.

With `Cc1ccccc1Cn1c(CN2CCc3ccccc3C2)nc2c1c(=O)n(C)c(=O)n2C`, the result was inactive.

Take `Cc1csc2c(N3CCN(C(=O)Nc4ccc(OC(F)(F)F)cc4)CC3)ncnc12`: the result was inactive.

Turning to `O=S(=O)(NCCc1csc(-c2ccccc2)n1)c1cccnc1`, the outcome was inactive.
